Experimental data as given in ChEMBL document CHEMBL1811844, “Design, synthesis, and biological evaluation of triazolo-pyrimidine derivatives as novel inhibitors of hepatitis B virus surface antigen (HBsAg) secretion” (J Med Chem, 2011).

Assays:
Mus musculus [1] = assay: Toxicity in HBV infected transgenic 1.3.32 mouse assessed as change in serum K+ level at 7.9 to 25 mg/kg, po qd for 14 days; type: organism-based; design: dose 7.9-25 mg/kg, route oral; details: in vivo, 336 h
Outline: (§1)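 HBV-transgenic mice (strain 1.3.32), 10 per group, randomised; oral gavage once daily for 14 days at 25 or 7.9 mg/kg in NMP:Solutol HS15/saline vehicle; vehicle-only group. Weighed before the first dose and after 3 days; observed one hour after each dose. Tail-vein blood taken before dosing, at day 7 and at day 14 necropsy, each 3 h post-dose, for serum chemistry.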

Hepatitis B virus [2] = assay: Antiviral activity against entecavir-resistant Hepatitis B virus harboring polymerase L528M, M552V, T532G and S550I mutant in human HepG2 cells assessed as inhibition of HBsAg secretion by ELISA; type: functional, organism-based
Mus musculus [3] = assay: Acute toxicity in CL57BL/6 mouse assessed as effect on serum glucose level at 25 mg/kg, iv administered as single dose after 24 hrs; type: organism-based; design: dose 25 mg/kg, route intravenous; details: in vivo
Outline: (§2)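 Female C57BL/6 mice, four per group, randomized, each given one tail-vein injection of a 2 mg/mL solution in 1:1 NMP:Solutol HS15 diluted with saline; a vehicle-only group served as control. Mice were watched for the first hour and sacrificed at 24 h with necropsy. Serum was collected and run on an automated chemistry and electrolyte analyser.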

Hepatitis B virus [4] = assay: Antiviral activity against adefovir-resistant Hepatitis B virus harboring polymerase A529V mutant in human HepG2 cells assessed as inhibition of HBsAg secretion by ELISA; type: functional, organism-based
Mus musculus [5] = assay: Acute toxicity in CL57BL/6 mouse assessed as effect on serum Ca2+ level at 25 mg/kg, iv administered as single dose after 24 hrs; type: organism-based; design: dose 25 mg/kg, route intravenous; details: in vivo; outline: as §2
Mus musculus [6] = assay: Acute toxicity in CL57BL/6 mouse assessed as effect on serum total bilirubin level at 25 mg/kg, iv administered as single dose after 24 hrs; type: organism-based; design: dose 25 mg/kg, route intravenous; details: in vivo; outline: as §2
Mus musculus [7] = assay: Acute toxicity in CL57BL/6 mouse assessed as weight loss at 25 mg/kg, iv administered as single dose after 24 hrs; type: organism-based; design: dose 25 mg/kg, route intravenous; details: in vivo
Outline: (§3)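 Female C57BL/6 mice, four per group, randomised; single tail-vein bolus in NMP:Solutol HS15 (1:1) diluted with saline to 2 mg/mL, injected within 10 min of preparation; vehicle-only group. Close observation for the first hour; sacrifice and necropsy at 24 h. Whole-blood complete blood counts and serum chemistry, including total bilirubin and total protein, were measured.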

Rattus norvegicus [8] = assay: Cmax in fasted Sprague-Dawley rat plasma at 25 mg/kg, po after 6 hrs by LC/MS/MS analysis; type: ADME, organism-based; design: dose 25 mg/kg, route oral; details: in vivo
Outline: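 Male rats, 3 per treatment, fitted with jugular vein cannulae two days before dosing and fasted 12 h (water allowed). Compound given by gavage at 25 mg/kg, formulated at 2 mg/mL in 1:1 NMP:Solutol HS15 diluted with saline. Blood taken predose and at 5, 15, 30 min, 1, 3 and 6 h. Plasma quantified by LC/MS against an 8-point standard curve; Cmax calculated by standard methods.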

Hepatitis B virus [9] = assay: Antiviral activity against wild-type Hepatitis B virus infected in human HepG2 cells assessed as inhibition of HBsAg secretion by ELISA; type: functional, organism-based
Mus musculus [10] = assay: Acute toxicity in CL57BL/6 mouse assessed as effect on red blood cells count at 25 mg/kg, iv administered as single dose after 24 hrs; type: organism-based; design: dose 25 mg/kg, route intravenous; details: in vivo
Outline: (§4)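 Female C57BL/6 mice, four per group, randomized, each given one tail-vein injection of a 2 mg/mL solution in 1:1 NMP:Solutol HS15 diluted with saline; a vehicle-only group served as control. Mice were watched closely for the first hour and sacrificed at 24 h with necropsy. Whole blood was taken for complete blood counts on an automated haematology analyser.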

Mus musculus [11] = assay: Acute toxicity in CL57BL/6 mouse assessed as effect on hemoglobin at 25 mg/kg, iv administered as single dose after 24 hrs; type: organism-based; design: dose 25 mg/kg, route intravenous; details: in vivo; outline: as §4
Mus musculus [12] = assay: Toxicity in HBV infected transgenic 1.3.32 mouse assessed as elevation in serum alanine aminotransferase level at 7.9 to 25 mg/kg, po qd for 14 days; type: organism-based; design: dose 7.9-25 mg/kg, route oral; details: in vivo, 336 h; outline: as §1
Hepatitis B virus [13] = assay: Antiviral activity against lamivudine/telbivudine-resistant Hepatitis B virus harboring polymerase L528M and M552V mutant in human HepG2 cells assessed as inhibition of HBsAg secretion by ELISA; type: functional, organism-based
Mus musculus [14] = assay: Acute toxicity in CL57BL/6 mouse assessed as effect on eosinophils percent at 25 mg/kg, iv administered as single dose after 24 hrs; type: organism-based; design: dose 25 mg/kg, route intravenous; details: in vivo; outline: as §4
Mus musculus [15] = assay: Acute toxicity in CL57BL/6 mouse assessed as effect on serum Na+ level at 25 mg/kg, iv administered as single dose after 24 hrs; type: organism-based; design: dose 25 mg/kg, route intravenous; details: in vivo; outline: as §2
Mus musculus [16] = assay: Acute toxicity in CL57BL/6 mouse assessed as effect on mean platelet volume at 25 mg/kg, iv administered as single dose after 24 hrs; type: organism-based; design: dose 25 mg/kg, route intravenous; details: in vivo; outline: as §4
Mus musculus [17] = assay: Acute toxicity in CL57BL/6 mouse assessed as effect on basophils percent at 25 mg/kg, iv administered as single dose after 24 hrs; type: organism-based; design: dose 25 mg/kg, route intravenous; details: in vivo; outline: as §4
Mus musculus [18] = assay: Toxicity in HBV infected transgenic 1.3.32 mouse assessed as morphological changes at 7.9 to 25 mg/kg, po qd for 14 days; type: organism-based; design: dose 7.9-25 mg/kg, route oral; details: in vivo, 336 h; outline: as §1
Mus musculus [19] = assay: Acute toxicity in CL57BL/6 mouse assessed as reduction in neutrophils count at 25 mg/kg, iv administered as single dose after 24 hrs; type: organism-based; design: dose 25 mg/kg, route intravenous; details: in vivo; outline: as §3
Mus musculus [20] = assay: Acute toxicity in CL57BL/6 mouse assessed as effect on white blood cells count at 25 mg/kg, iv administered as single dose after 24 hrs; type: organism-based; design: dose 25 mg/kg, route intravenous; details: in vivo; outline: as §3
Mus musculus [21] = assay: Acute toxicity in CL57BL/6 mouse assessed as effect on serum total protein level at 25 mg/kg, iv administered as single dose after 24 hrs; type: organism-based; design: dose 25 mg/kg, route intravenous; details: in vivo; outline: as §3
Mus musculus [22] = assay: Acute toxicity in CL57BL/6 mouse assessed as effect on hemoglobin concentration at 25 mg/kg, iv administered as single dose after 24 hrs; type: organism-based; design: dose 25 mg/kg, route intravenous; details: in vivo; outline: as §4
Rattus norvegicus [23] = assay: Volume of distribution at steady state in fasted Sprague-Dawley rat at 5 mg/kg, iv by LC/MS/MS analysis; type: ADME, organism-based; design: dose 5 mg/kg, route intravenous; details: in vivo
Outline: (§5)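 Male Sprague-Dawley rats, 3 per treatment, carried jugular cannulae and were fasted 12 h with water. Compound was formulated at 2 mg/mL in 1:1 NMP:Solutol HS15 diluted with saline. Dosing was 5 mg/kg iv or 25 mg/kg oral gavage. Blood was drawn predose and at 5, 15, 30 min, 1, 3 and 6 h. Plasma was quantified by LC-MS/MS against an 8-point standard curve.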

Rattus norvegicus [24] = assay: Half life in fasted Sprague-Dawley rat plasma at 5 mg/kg, iv by LC/MS/MS analysis; type: ADME, organism-based; design: dose 5 mg/kg, route intravenous; details: in vivo; outline: as §5
[25] = Cytotoxicity against human HepG2(2.2.15) cells by MTT assay; type: cell-based
Mus musculus [26] = assay: Toxicity in HBV infected transgenic 1.3.32 mouse assessed as change in serum Ca2+ level at 7.9 to 25 mg/kg, po qd for 14 days; type: organism-based; design: dose 7.9-25 mg/kg, route oral; details: in vivo, 336 h; outline: as §1
Mus musculus [27] = assay: Acute toxicity in CL57BL/6 mouse assessed as effect on serum creatinine level at 25 mg/kg, iv administered as single dose after 24 hrs; type: organism-based; design: dose 25 mg/kg, route intravenous; details: in vivo; outline: as §2
Mus musculus [28] = assay: Acute toxicity in CL57BL/6 mouse assessed as effect on serum blood urea nitrogen level at 25 mg/kg, iv administered as single dose after 24 hrs; type: organism-based; design: dose 25 mg/kg, route intravenous; details: in vivo; outline: as §2
Mus musculus [29] = assay: Toxicity in HBV infected transgenic 1.3.32 mouse assessed as change in serum total protein level at 7.9 to 25 mg/kg, po qd for 14 days; type: organism-based; design: dose 7.9-25 mg/kg, route oral; details: in vivo, 336 h; outline: as §1

Fc1cccc(Cl)c1C1CC(c2ccc(Cl)cc2)Nc2ncnn21 (racemic)
Activity (Mus musculus [1]): Non-toxic
EC50 (Hepatitis B virus [2]): 8.3 µM
Activity (Mus musculus [3]): Non-toxic
EC50 (Hepatitis B virus [4]): 5.8 µM
Activity (Mus musculus [5]): Non-toxic
Activity (Mus musculus [6]): Non-toxic
Activity (Mus musculus [7]): Non-toxic
Cmax (Rattus norvegicus [8]): 2437 ng/mL
EC50 (Hepatitis B virus [9]): 8.4 µM
Activity (Mus musculus [10]): Non-toxic
Activity (Mus musculus [11]): Non-toxic
Activity (Mus musculus [12]): Toxic
EC50 (Hepatitis B virus [13]): 10.3 µM
Activity (Mus musculus [14]): Non-toxic
Activity (Mus musculus [15]): Non-toxic
Activity (Mus musculus [16]): Non-toxic
Activity (Mus musculus [17]): Non-toxic
Activity (Mus musculus [18]): Non-toxic
Activity (Mus musculus [19]): Toxic
Activity (Mus musculus [20]): Non-toxic
Activity (Mus musculus [21]): Non-toxic
Activity (Mus musculus [22]): Non-toxic
Vdss (Rattus norvegicus [23]): 1.6 L/kg
t1/2 (Rattus norvegicus [24]): 2.17 h
CC50 [25]: > 50 µM
Activity (Mus musculus [26]): Non-toxic
Activity (Mus musculus [27]): Non-toxic
Activity (Mus musculus [28]): Non-toxic
Activity (Mus musculus [29]): Non-toxic
